Experimental data pooled from the literature.
Protocols differ between the studies behind these lines. In brackets after ≈: the same amount, converted by molar mass.

SMILES	target or system	assay	test system	setting	quantity	value
COc1ccc(N2N=C(C(C)=O)SC2=C(C#N)C(=O)c2ccc(Nc3cnccn3)cc2)cc1	Salmonella enterica	microbial growth, broth dilution	ATCC13076 TYPHIMURIUM	–	MIC	50 µg/mL (≈ 106 µM)
O=C(O)c1ccc(NCc2ccc([N+](=O)[O-])cc2)cc1	NCI-H69	cell growth or viability, resazurin	–	72 h	IC50	> 100 µM
CN(C)CCNC(=O)c1ccc(-c2nc3ccc4[nH]ncc4c3c3c2CCCCC3)c(F)c1	BJ	cell growth or viability	–	72 h	GI50	6.58 µM
CC(C)c1ccc(/C=C2\N=C(SCC(=O)O)N(c3ccccc3)C2=O)cc1	Bacillus cereus	microbial growth, broth dilution	ATCC14579	–	MIC	12 µg/mL (≈ 31.5 µM)
N=c1sc(C(=O)c2ccc(Nc3cnccn3)cc2)nn1-c1ccccc1	Salmonella enterica	microbial growth, broth dilution	ATCC13076 TYPHIMURIUM	–	MIC	100 µg/mL (≈ 267 µM)
CCc1nc(C(N)=O)c(Nc2ccc(N3CCC(N4CCN(C)CC4)CC3)c(OC)c2)nc1NC1CCOCC1	BJ	cell growth or viability	–	72 h	GI50	> 10 µM
O=C(O)c1cn(C2CC2)c2cc(N3CCNCC3)c(F)cc2c1=O	Salmonella enterica	microbial growth, well diffusion	TYPHIMURIUM	20 µg/mL	inhibition zone	4 mm
CC(=O)C1=NN(c2ccc([N+](=O)[O-])cc2)C(=C(C#N)C(=O)c2ccc(Nc3cnccn3)cc2)S1	Salmonella enterica	microbial growth, broth dilution	ATCC13076 TYPHIMURIUM	–	MIC	12.5 µg/mL (≈ 25.7 µM)
COc1ccc(C=NNC(=O)CSc2nc3c(C)cccc3c(=O)n2-c2ccccc2)cc1OS(C)(=O)=O	Salmonella enterica	microbial growth, well diffusion	TYPHIMURIUM	20 µg/mL	inhibition zone	3 mm
CN(C)c1ccc(CNc2ccc(C(=O)O)cc2)cc1	NCI-H69	cell growth or viability, resazurin	–	72 h	IC50	> 100 µM
N=c1sc(C(=O)c2ccc(Nc3cnccn3)cc2)nn1-c1ccc([N+](=O)[O-])cc1	Salmonella enterica	microbial growth, broth dilution	ATCC13076 TYPHIMURIUM	–	MIC	6.25 µg/mL (≈ 14.9 µM)
CC(C)(C)c1cc(NC(=O)Nc2ccc(-c3cn4c(n3)sc3cc(OCCN5CCOCC5)ccc34)cc2)no1	BJ	cell growth or viability	–	72 h	GI50	> 10 µM
CCS(=O)(=O)Oc1ccc(C=NNC(=O)CSc2nc3ccc(Cl)cc3c(=O)n2-c2ccccc2)cc1	Bacillus cereus	microbial growth, well diffusion	–	20 µg/mL	inhibition zone	2 mm
O=C(O)c1ccc(NCc2cc(Br)ccc2O)cc1	NCI-H69	cell growth or viability, resazurin	–	72 h	IC50	> 100 µM
Cc1n[nH]c2ccc3nc(-c4ccc(C(=O)NCCN(C)C)cc4)c4c(c3c12)CCCC4	BJ	cell growth or viability	–	72 h	GI50	7.16 µM
Nc1ccc(S(=O)(=O)Nc2ncccn2)cc1	Bacillus cereus	microbial growth, well diffusion	–	20 µg/mL	inhibition zone	3 mm
Cc1n[nH]c2ccc3nc(-c4ccc(C(=O)NCCN(C)C)cc4F)c4c(c3c12)CCCCC4	BJ	cell growth or viability	–	72 h	GI50	> 10 µM
CS(=O)(=O)Oc1ccc(C=NNC(=O)CSc2nc3ccc(Cl)cc3c(=O)n2-c2ccccc2)cc1	Salmonella enterica	microbial growth, well diffusion	TYPHIMURIUM	20 µg/mL	inhibition zone	2 mm
